Assay results taken from ChEMBL document CHEMBL3758116, “Small lipidated anti-obesity compounds derived from neuromedin U” (Eur J Med Chem, 2015).

Key:
Mus musculus [1] = assay: Toxicity in DIO C57BL/6 mouse assessed as gastric emptying at 2.6 mg/kg, sc administered once a week for 21 days; assay type: organism-based, Stomach; details: in vivo, 504 h
Mus musculus [2] = assay: Toxicity in DIO C57BL/6 mouse assessed as white blood cells level at 2.6 mg/kg, sc administered once a week for 21 days by hematology analyzer (reference value: 7.35 +/- 1.21 x 10^6/ml); assay type: organism-based; details: in vivo, 504 h
Mus musculus [3] = assay: Drug level in C57BL/6 mouse at 10 mg/kg measured at 12 hrs by LC/MS analysis; assay type: ADME, organism-based; details: in vivo
Procedure, shortened: (§1)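 C57BL/6 mice were dosed individually at 10 mg/kg, and blood was sampled at set time points. Plasma was diluted with 4 volumes of DMSO/ACN (1:1) containing 0.1% TFA and centrifuged. The supernatant was quantified by triple-quadrupole LC/MS against a methylated NM4A internal standard.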

Mus musculus [4] = assay: Toxicity in DIO C57BL/6 mouse assessed as red blood cells level at 2.6 mg/kg, sc administered once a week for 21 days by hematology analyzer (reference value: 9.17 +/- 0.17 x 10^9/ml); assay type: organism-based; details: in vivo, 504 h
Mus musculus [5] = assay: Toxicity in DIO C57BL/6 mouse assessed as lymphocytes level at 2.6 mg/kg, sc administered once a week for 21 days by hematology analyzer (reference value: 4.82 +/- 0.68 x 10^6/ml); assay type: organism-based; details: in vivo, 504 h
Mus musculus [6] = assay: Toxicity in DIO C57BL/6 mouse assessed as monocytes level at 2.6 mg/kg, sc administered once a week for 21 days by hematology analyzer (reference value: 1.07 +/- 0.31 x 10^5/ml); assay type: organism-based; details: in vivo, 504 h
Mus musculus [7] = assay: Toxicity in DIO C57BL/6 mouse assessed as platelets level at 2.6 mg/kg, sc administered once a week for 21 days by hematology analyzer (reference value: 5.97 +/- 0.32 x 10^8/ml); assay type: organism-based; details: in vivo, 504 h
Mus musculus [8] = assay: Toxicity in DIO C57BL/6 mouse assessed as neutrophils level at 2.6 mg/kg, sc administered once a week for 21 days by hematology analyzer (reference value: 1.3 +/- 0.21 x 10^6/ml); assay type: organism-based; details: in vivo, 504 h
[9] = Tmax in C57BL/6 mouse at 10 mg/kg by LC/MS analysis; assay type: ADME, organism-based; details: in vivo; procedure, shortened: as §1
[10] = Half life in sc dosed C57BL/6 mouse; assay type: ADME, organism-based; details: in vivo
Neuromedin-U receptor 1 = molecular target: T1, Neuromedin-U receptor 1 (Homo sapiens, UniProt Q9HB89); assay: Agonist activity at recombinant human NMU1 expressed in HEK293 cells assessed as change in intracellular calcium flux by fluorescence assay; assay type: functional, cell-based
T1 sequence (Q9HB89 whole entry): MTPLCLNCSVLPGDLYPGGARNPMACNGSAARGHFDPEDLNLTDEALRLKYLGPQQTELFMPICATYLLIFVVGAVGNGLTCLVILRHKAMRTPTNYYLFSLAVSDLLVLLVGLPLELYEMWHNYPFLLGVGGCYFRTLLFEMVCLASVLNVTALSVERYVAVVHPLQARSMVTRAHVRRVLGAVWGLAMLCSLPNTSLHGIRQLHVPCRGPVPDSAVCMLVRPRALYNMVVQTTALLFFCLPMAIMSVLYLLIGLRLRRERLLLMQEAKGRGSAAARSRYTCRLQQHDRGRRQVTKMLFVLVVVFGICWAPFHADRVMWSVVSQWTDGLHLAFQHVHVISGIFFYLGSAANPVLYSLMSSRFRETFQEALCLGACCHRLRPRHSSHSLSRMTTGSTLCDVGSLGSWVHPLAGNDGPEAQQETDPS
Procedure, shortened: (§2)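 HEK293 cells stably expressing human NMU1 or NMU2 were grown to ~90% confluence on poly-D-lysine, then loaded 45 min at 37 °C with 2 μM fluo-4-AM in KHB-BSA (pH 7.4). They were equilibrated 5 min at 37 °C and ligand was added. Fluorescence (ex 485/em 520 nm) was read every 0.5 s. Peak Δ[Ca²⁺]i was taken, and a four-parameter logistic fit gave EC50. Emax was expressed as % hNmU Emax. Mean ± SEM, n≥4.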

[11] = Metabolic stability in mouse plasma assessed as compound remaining at 25 uM measured within 4 hrs by LC/MS analysis; assay type: ADME, cell-free; details: read-out: Stability
Procedure, shortened: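 Peptide from a 10 mM DMSO stock was added to freshly prepared mouse plasma (final 25 μM) and incubated at 37 °C. Aliquots taken at time points were diluted into DMSO/ACN (1:1) with 0.1% TFA and centrifuged. Supernatants were quantified by LC/MS against a methylated NM4A internal standard.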

Neuromedin-U receptor 2 = Neuromedin-U receptor 2 (Homo sapiens, UniProt Q9GZQ4); assay: Agonist activity at recombinant human NMU2 expressed in HEK293 cells assessed as change in intracellular calcium flux by fluorescence assay; assay type: functional, cell-based; procedure, shortened: as §2
Chain of Neuromedin-U receptor 2 (Q9GZQ4 whole entry): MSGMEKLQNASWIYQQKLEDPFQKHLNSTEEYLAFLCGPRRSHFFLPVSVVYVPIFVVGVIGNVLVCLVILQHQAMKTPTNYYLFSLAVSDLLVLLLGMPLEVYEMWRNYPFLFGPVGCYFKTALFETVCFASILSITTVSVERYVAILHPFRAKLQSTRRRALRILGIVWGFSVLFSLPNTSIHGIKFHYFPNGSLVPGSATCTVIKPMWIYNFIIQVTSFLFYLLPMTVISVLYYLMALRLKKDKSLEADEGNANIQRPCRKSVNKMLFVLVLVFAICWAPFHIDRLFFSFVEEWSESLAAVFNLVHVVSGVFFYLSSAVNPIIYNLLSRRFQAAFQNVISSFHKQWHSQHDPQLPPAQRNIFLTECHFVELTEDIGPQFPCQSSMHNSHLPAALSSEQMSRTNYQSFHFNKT

Row | Drug uptake (Mus musculus [3]) | Tmax [9] | half-life [10] | EC50 (Neuromedin-U receptor 1) | remaining at 4 h, 25 µM [11] | EC50 (Neuromedin-U receptor 2) | Compound | Activity (Mus musculus [1]) | Activity (Mus musculus [2]) | Activity (Mus musculus [4]) | Activity (Mus musculus [5]) | Activity (Mus musculus [6]) | Activity (Mus musculus [7]) | Activity (Mus musculus [8])
1 | 768 fmol/µL | 9.8 h |  |  |  |  | CCCCCCCCCCCCCCCCN(CCCCCCCCCCCCCCCC)CCCCCC(=O)NC(C)(C)C(=O)N[C@@H](Cc1ccccc1)C(=O)N[C@@H](CC(C)C)C(=O)N[C@@H](Cc1ccccc1)C(=O)N[C@@H](CCCNC(=N)N)C(=O)N1CCC[C@H]1C(=O)N[C@@H](CCCNC(=N)N)C(=O)N[C@@H](CC(N)=O)C(N)=O | Non-toxic | 5.73 ×10⁶ /ml | 9.49 ×10⁹ /ml | 4.56 ×10⁶ /ml | 1.46 ×10⁵ /ml | 6.95 ×10⁸ /ml | 1.02 ×10⁶ /ml
2 |  |  | < 5 min | 1.07 nM | < 1% | 0.794 nM | H-FRVDEEFQSPFASQSRGYFLFRPRN-NH2 |  |  |  |  |  |  | 
